Screening data deposited in PubChem by The Scripps Research Institute Molecular Screening Center.
This is a sample that favours compounds with a hit; in the whole collection about 1.7% have one here.
CHO-K1 Ca antag: nonselective inhibitor or artifact in parental CHO-K1 cells; actives 0.6% (n = 360,000); inhibition, % at 3 µM; ATP-induced calcium, Fluo-8 fluorescence;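 active means inhibition above a per-plate cutoff, the plate's mean sample inhibition plus 3 SD, cut at about 24% in these data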;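 further: 0% = DMSO plus EC80 ATP and 100% = DMSO alone without ATP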
M5 antag: blocks acetylcholine activation of human M5 receptor; actives 0.59% (n = 360,000); inhibition, % at 3 µM; AID 624040; CHO-hM5 cells, Fluo-8 calcium fluorescence, ACh EC80; P08912;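 active means inhibition above a per-plate cutoff, the mean of that plate's test compounds plus 3 SD, cut at about 27% in these data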;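 further: 0% = acetylcholine EC80 with DMSO and 100% = DMSO without agonist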
Target sequence (P08912 whole entry, looked up): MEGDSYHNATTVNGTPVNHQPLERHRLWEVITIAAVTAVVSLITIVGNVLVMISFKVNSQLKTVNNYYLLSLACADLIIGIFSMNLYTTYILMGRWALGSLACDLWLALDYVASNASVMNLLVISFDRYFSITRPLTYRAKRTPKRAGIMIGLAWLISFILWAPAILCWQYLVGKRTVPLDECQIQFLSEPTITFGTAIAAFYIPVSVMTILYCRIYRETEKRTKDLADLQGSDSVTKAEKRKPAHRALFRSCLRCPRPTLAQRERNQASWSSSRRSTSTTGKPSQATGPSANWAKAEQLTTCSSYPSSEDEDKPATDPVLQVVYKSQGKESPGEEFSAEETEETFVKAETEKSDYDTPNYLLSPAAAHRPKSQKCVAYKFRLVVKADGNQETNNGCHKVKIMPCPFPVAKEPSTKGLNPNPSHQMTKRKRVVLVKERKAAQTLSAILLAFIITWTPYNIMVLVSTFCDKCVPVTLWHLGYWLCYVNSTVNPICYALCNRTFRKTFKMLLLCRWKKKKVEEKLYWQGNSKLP
CHRM5 agonist: CHRM5 agonism in calcium assay. actives 0.19% (n = 360,000). P08912. activation, % at 3 µM. AID 624037. CHO-K1 hM5 cells, Fluo-8 calcium fluorescence; 0% DMSO wells, 100% maximal acetylcholine response;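 active means activation above the run's mean over test compounds plus 3 SD, cut at about 23% in these data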;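 further: signal is peak over basal fluorescence ratio across the kinetic read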
M1 PAM parental: M1 PAM counterscreen hit in parental CHO-K1 cells. activation, % at 3 µM. ATP EC20, Fluo-8 calcium fluorescence; 0% at ATP EC20, 100% at ATP max. actives 0.02% (n = 360,000);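 active means activation above the run cutoff, the mean activation of all test compounds plus 3 SD, cut at about 40% in these data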;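 further: peak over basal fluorescence ratio in a 140 s read after ATP addition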
CHRM5 PAM: potentiates acetylcholine response at human M5 receptor; activation, % at 3 µM; actives 0.3% (n = 360,000); P08912; CHO-K1 hM5, Fluo-8 calcium, ACh EC20 PAM; 0% = ACh EC20, 100% = ACh EC100;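 active means activation above the run cutoff, the mean activation of all test compounds plus 3 SD, cut at about 18% in these data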
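System – CHO-K1 hM5 cells · Compound – 3 µM, single dose · Incubation – compound preincubation 140 s before EC20 acetylcholine addition · Technique – Fluo-8 calcium fluorescence · Measure – Max/basal fluorescence ratio as % of EC20–EC100 ACh window · Benchmarks – low control EC20 acetylcholine (0%), high control EC100 acetylcholine (100%) · Replication – singlicate, one well per test compound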
CHO-K1 Ca ag: counter-screen for M1 agonists: effect in parental CHO-K1 cells | Fluo-8 calcium fluorescence; scaled to maximal ATP response, vehicle zero | activation, % at 3 µM | actives 0.48% (n = 360,000) | AID 602248; in the data active means activation above about 15%;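 further: untransfected CHO-K1 host cells lacking M1 receptor as counterscreen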
Starred values were filed as active, the others as inactive; . = not tested or not shown.

SMILES	CHO-K1 Ca antag	M5 antag	CHRM5 agonist	M1 PAM parental	CHRM5 PAM	CHO-K1 Ca ag
CN1CCC(OC(c2ccccc2)c2ccc(Cl)cc2)C1 (stereo unspecified)	-11.9	88.7*	-9.6	14.6	-41.1	6.2
COc1ccc(CCN2C(=O)CC(Sc3ncccc3C(=O)O)C2=O)cc1OC (stereo unspecified)	-1.5	-8.1	-1.6	21.1	25.8*	0.5
CCCSc1nnc(NC(=O)Nc2ccc(F)cc2)s1	24.1*	20.7	2.8	-3.3	-20.6	3.4
Cc1ccc(NC(=O)COc2cccc3ccc(C)nc23)c(Br)c1	-2.8	10.1	-0.6	12.1	-7.9	3.2
COCCCNc1nc(SCc2ccccc2)nc2sc3c(c12)CCC3	25.2*	2.0	-2.4	-5.0	-2.5	-0.5
O=C(CN1CCOCC1)Nc1ccccc1-c1ccccc1	10.0	-5.8	-1.3	-6.9	-1.7	0.0
CN(C)C(=S)Nc1ccc2c(c1)OCCO2	3.0	7.4	-0.4	-14.0	-3.6	-0.3
COc1nc(-c2ccc(C)cc2)ccc1-c1noc(-c2ccco2)n1	-14.9	-5.9	-1.3	19.9	27.9*	-0.3
C=CCNC(=O)c1c(O)c2cccc3c2n(c1=O)CCC3	1.1	25.2	5.7	28.9	42.9*	1.3
C=CCN1c2ccccc2[C@]23C[C@@H](C(=O)OC)N(C(=O)c4ccco4)C2=NC(C(=O)OC)=C(C(=O)OC)[C@H]13	0.7	8.1	-0.8	5.3	1.8	1.1
Cc1[nH]c2ccccc2c1C(=O)C(=O)NCCOc1ccccc1	-9.5	1.9	1.4	-7.2	-6.7	3.7
COCCNS(=O)(=O)c1ccc(-c2ccc(Cl)cc2)cc1	-15.0	-7.4	3.9	22.9	21.1*	1.4
COC(=O)[C@H]1C[C@H](OC(=O)Nc2cccs2)[C@@]2(O)CN(S(=O)(=O)c3ccc(C)cc3)CC2[C@H]1C(=O)OC (stereo partly specified)	-10.8	1.6	3.2	-6.8	-4.0	-0.1
COC(=O)c1ccccc1NC(=O)CSc1nc(N)cc(N)n1	26.2*	1.8	2.1	0.8	0.1	0.0
CSC1=NSC2=NC(=O)/C(=C\c3ccc(OC(=O)c4ccco4)cc3)C(=N)N12	-13.9	-0.6	-0.1	10.6	4.5	0.5
COc1cc(C(=O)NCC(c2cccs2)N2CCOCC2)ccc1OCc1ccccc1 (stereo unspecified)	26.6*	0.7	1.3	-12.3	0.2	0.7
Cc1cc(Oc2ccccc2)nc(NCc2ccccc2)n1	37.8*	6.0	-4.2	-2.1	-5.2	1.1
CCOc1ccc(N2CC(O)(c3cccs3)[N+]3=C2CCCC3)cc1 (stereo unspecified)	-7.3	35.8*	-16.5	16.6	-33.3	1.1
Cc1ccc(-c2nc(C=Nc3cccc(C)c3)c(O)o2)cc1	-10.8	-0.5	1.5	-1.8	18.3*	-0.3
OCCCCCCNc1ccc(CCO)cc1	14.0	0.2	1.2	9.6	-0.3	6.4
NC(=O)CSc1nnc(-c2ccncc2)o1	-1.8	-3.7	-3.4	21.9	-0.5	0.3
Cc1c(N=NC2=C(O)CC(C)(C)CC2=O)cc2c(c1[N+](=O)[O-])C(C)(C)CC2(C)C	-3.8	-24.1	3.6	10.1	23.1*	0.1
CC(C)(C)c1ccc(-c2ccc3c(c2)S(=O)(=O)c2ccccc2C3=O)cc1	-19.5	16.2	-4.1	21.6	2.4	0.8
OCC1OC(n2cnc3c(NCc4ccco4)ncnc32)C(O)C1O (stereo unspecified)	-7.7	4.5	-0.2	1.8	1.8	0.4
Cc1cccc(NC(=O)CSc2nnc(-c3cnccn3)n2Cc2ccco2)c1	29.4*	11.5	-2.4	-7.8	-9.5	-0.6
SMILES	CHO-K1 Ca antag	M5 antag	CHRM5 agonist	M1 PAM parental	CHRM5 PAM	CHO-K1 Ca ag
Cc1ccc(NC(=O)c2ccc(NCc3ccc(F)cc3)nc2)cc1	8.6	31.8*	-3.4	2.7	-18.2	1.3
COc1ccccc1N1CCN(S(=O)(=O)c2ccc3c(c2)oc(=O)n3C)CC1	-6.1	27.1*	-1.6	13.1	-12.6	0.2
CCOc1ccc(S(=O)(=O)n2cc(F)c(=O)[nH]c2=O)cc1[N+](=O)[O-]	-13.2	-5.8	0.6	-4.0	1.0	0.3
CCOC(=O)[C@@H]1[C@H]2COc3cc(OC)ccc3[C@H]2N2C(=O)N(c3ccc(C(F)(F)F)cc3)C(=O)[C@]12C	33.0*	5.8	9.6	-19.6	-20.6	7.7
COc1ccc(/C=C/C(=O)c2cc(F)ccc2OC(=O)c2ccccc2)cc1OC	24.2*	1.0	-1.8	-7.0	-2.4	0.1
CN1C2CCC1CC(OC(c1ccccc1)c1ccccc1)C2 (stereo unspecified)	.	99.1*	-17.8	.	-33.4	.
Cc1nc2ccccc2c(=O)n1Nc1cccc(Cl)c1	-8.1	-0.1	0.2	4.7	-1.9	1.4
Cc1ccccc1NC1=C(Cl)C(=O)OC1OC(=O)c1ccccc1C (stereo unspecified)	2.8	14.9	0.1	2.3	-11.8	2.6
O=C(Nc1ccccc1N1CCOCC1)c1ccccc1NS(=O)(=O)c1ccc(F)cc1	2.6	6.1	0.5	11.4	-14.1	2.4
CC(=O)N(Cc1ccccc1)c1ccc(C(=O)O)cc1	16.9	3.0	-1.6	-8.0	25.3*	-0.1
CN(C)CCOC1(Cc2ccc(F)cc2)CCC(C(C)(C)C)CC1 (stereo unspecified)	-4.0	-22.2	16.1	11.6	18.6*	9.0
COC(=O)Cn1c(CN2CCN(c3ccccc3F)CC2)nc2c1c(=O)n(C)c(=O)n2C	-4.0	3.9	1.6	-1.4	0.1	-0.2
O=C(Nc1ccncc1)c1ccc(Cl)c(S(=O)(=O)N2CCCCC2)c1	-1.3	8.0	3.8	-0.4	-13.7	9.4
COc1ccc(NC(=O)C(Sc2ccccc2)c2ccccc2)c(OC)c1 (stereo unspecified)	-21.1	-6.7	-2.7	43.5*	1.6	2.9
COc1ccc(C(CNC(=O)c2oc3ccc(C)cc3c2C)N2CCCCC2)cc1 (stereo unspecified)	-12.6	6.8	-8.4	5.5	1.6	0.0
O=Cc1cn(-c2ccccc2)nc1-c1ccc(F)cc1	-1.5	10.2	-3.1	4.7	-1.7	-0.3
CC(NCC(=O)Nc1cc(S(=O)(=O)N2CCOCC2)ccc1N1CCOCC1)c1ccco1 (stereo unspecified)	-12.1	1.4	-0.5	17.0	4.2	1.4
Cc1ccccc1S(=O)(=O)c1c(C)cc(C)n(C(C)C)c1=O	-8.1	-10.7	-4.8	23.1	21.7*	0.2
O=C(Nc1ccccc1)Nc1cc([N+](=O)[O-])ccc1F	-5.2	4.5	6.2	1.6	-14.3	8.4
COc1ccc(-c2cc3c(=O)n(CC(=O)Nc4ccc(C(C)=O)cc4)ncn3n2)cc1	-2.9	20.1	-3.0	-6.1	-6.8	-0.1
CN(Cc1ccccc1)C(=O)c1ccc(NC(=O)Cc2ccc([N+](=O)[O-])cc2)cc1	-7.0	2.0	25.6*	7.0	13.7	6.3
